# From ChEMBL document CHEMBL4138133, “2,3-Dihydro-3β-methoxy Withaferin-A Protects Normal Cells against Stress: Molecular Evidence of Its Potent Cytoprotective Activity” (J Nat Prod, 2017)
# Active and inactive are the calls of the source. No cut-off for these calls is given here.
# Legend:
# TIG-3 [1] = assay: Cytotoxicity against human TIG3 cells assessed as induction of senescence at 64 population doubling at 0.1 uM; assay type: cell-based; settings: tig-3, 0.1 µM
# TIG-3 [2] = assay: Cytoprotective activity against UV irradiation-induced stress in human TIG3 cells assessed as decrease in CARF level irradiated with 50 mJ/cm2 of UV radiations followed by compound addition by immuno fluorescence staining based assay; assay type: functional, cell-based
# TIG-3 [3] = assay: Effect on mortalin expression level in human TIG3 cells at 0.3 to 3 uM by immuno fluorescence analysis; assay type: ADME, cell-based; settings: tig-3, 3 µM
# Method in brief: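 Methanol-fixed (chilled absolute methanol) TIG-3 fibroblasts treated with Wi-A or 3βmWi-A; immunofluorescence staining with antibodies, imaged by epifluorescence microscopy; signal quantitated from three independent experiments.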
# TIG-3 [4] = assay: Cytoprotective activity against H2O2-induced oxidative stress in human TIG3 cells assessed as decrease in CARF level pretreated with H2O2 for 2 hrs followed by compound addition by immuno fluorescence staining based assay; assay type: functional, cell-based
# TIG-3 [5] = assay: Induction of oxidative stress in human TIG3 cells assessed as increase in GADD45alpha mRNA levels by RT-PCR analysis; assay type: cell-based
# Method in brief: (§1)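 Total RNA from treated TIG-3 cells; cDNA from 2 μg RNA; PCR 95 °C 10 min, 30 cycles (95 °C 45 s, 58 °C 1 min, 72 °C 45 s), 72 °C 10 min; products on 0.8% agarose, band densitometry; three independent experiments.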
# TIG-3 [6] = assay: Induction of oxidative stress against human TIG3 cells assessed as increase in CARF mRNA levels by RT-PCR analysis; assay type: cell-based; method in brief: as §1
# TIG-3 [7] = assay: Cytotoxicity against human TIG3 cells assessed as cell death at 1 uM after 48 hrs relative to control; assay type: cell-based; settings: tig-3, 48 h
# Method in brief: (§2)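 Normal human fibroblasts (TIG-3, WI38) exposed to serially increasing compound concentrations (0.15 to 50 μM) for 48 or 72 h. Viability scored against untreated control. Triplicate experiments.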
# WI-38 [8] = assay: Cytotoxicity against human WI38 cells assessed as inhibition of colony formation at 0.1 to 0.3 uM by crystal violet staining based assay; assay type: cell-based; settings: wi-38, 0.3 µM
# Method in brief: (§3)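 Cells seeded at 500 per well and grown about 2 weeks in compound-supplemented medium, with medium changed every fourth day. Colonies fixed, stained and counted. Triplicate; Student's t test.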
# [9] = molecular target: RAC-alpha serine/threonine-protein kinase (Homo sapiens) (UniProt P31749); assay: Induction of Akt phosphorylation at Ser473 residues in H2O2 treated human TIG3 cells at 0.3 uM pretreated with H2O2 for 2 hrs followed by compound addition by immunoblot analysis
# Method in brief: (§4)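 TIG-3 cells stressed with H2O2 (500 μM, 2 h), then recovered in medium containing 0.3 or 0.6 μM compound. Lysed in NP40 buffer; 10−20 μg protein immunoblotted for pAkt Ser473, p-p38 Thr180/Tyr182, p-p44/42 Thr202/Tyr204, β-catenin, survivin, Bcl-2 or full-length PARP-1. Triplicate experiments.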
# TIG-3 [10] = assay: Cytotoxicity against human TIG3 cells assessed as decrease in ROS generation at 1.5 to 3 uM after 48 hrs; assay type: cell-based; settings: tig-3, 48 h
# [11] = molecular target: MAP kinase p38 (Homo sapiens) (UniProt O15264+Q15759+Q16539+P53778); assay: Induction of p38 MAPK phosphorylation at Thr180/Tyr182 residues in H2O2 treated human TIG3 cells at 0.3 uM pretreated with H2O2 for 2 hrs followed by compound addition by immunoblot analysis; method in brief: as §4
# TIG-3 [12] = assay: Decrease in keap1 expression level in human TIG3 cells at 0.3 to 3 uM by immunoblot analysis; assay type: ADME, cell-based; settings: tig-3, 3 µM
# Method in brief: (§5)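 TIG-3 cells treated with compound, lysed in NP40 buffer (centrifuged 20 min, 4 °C); 10−20 μg protein immunoblotted for indicated proteins; band quantitation from three independent experiments, Student's t or Mann−Whitney test.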
# TIG-3 [13] = assay: Cytoprotective activity against H2O2-induced oxidative stress in human TIG3 cells assessed as increase in cell survival at 3 uM pretreated with H2O2 for 2 hrs followed by compound addition measured after 2 days by crystal violet staining based assay; assay type: functional
# TIG-3 [14] = assay: Cytoprotective activity against H2O2-induced oxidative stress in human TIG3 cells assessed as decrease in p53 level pretreated with H2O2 for 2 hrs followed by compound addition by immuno fluorescence staining based assay; assay type: functional, cell-based
# [15] = molecular target: Mitogen-activated protein kinase 1 (Homo sapiens) (UniProt P28482); assay: Induction of ERK2 phosphorylation at Tyr204 residues in H2O2 treated human TIG3 cells at 0.3 uM pretreated with H2O2 for 2 hrs followed by compound addition by immunoblot analysis; method in brief: as §4
# TIG-3 [16] = assay: Decrease in Nrf2 expression level in human TIG3 cells at 0.3 to 3 uM by immunoblot analysis; assay type: ADME, cell-based; settings: tig-3, 3 µM; method in brief: as §5
# Homo sapiens = species on record: Homo sapiens; assay: Induction of AKT/p38/p44 MAPK-mediated survivin expression level in H2O2 treated human TIG3 cells at 0.3 uM pretreated with H2O2 for 2 hrs followed by compound addition by immunoblot analysis; method in brief: as §4
# TIG-3 [17] = assay: Induction of oxidative stress in human TIG3 cells assessed as increase in p53 expression level at 0.6 uM by immunoblot analysis; assay type: cell-based; settings: tig-3, 0.6 µM; method in brief: as §5
# TIG-3 [18] = assay: Cytotoxicity against human TIG3 cells assessed as inhibition of colony formation at 0.1 to 0.3 uM by crystal violet staining based assay; assay type: cell-based; settings: tig-3, 0.3 µM; method in brief: as §3
# TIG-3 [19] = assay: Cytoprotective activity against H2O2-induced oxidative stress in human TIG3 cells assessed as increase in Bcl2 level at 0.3 uM pretreated with H2O2 for 2 hrs followed by compound addition by immunoblot analysis; assay type: functional, cell-based; method in brief: as §4
# TIG-3 [20] = assay: Induction of apoptosis in human TIG3 cells assessed as increase in Bax levels at 0.3 to 3 uM by immunoblot analysis; assay type: cell-based; settings: tig-3, 3 µM
# Method in brief: (§6)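 TIG-3 cells treated with compound without added stress. Lysed in NP40 buffer; 10−20 μg protein immunoblotted for Bcl-2 and Bax. Band intensities quantified from three independent sets.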
# WI-38 [21] = assay: Cytotoxicity against human WI38 cells assessed as cell death at 1 uM after 48 hrs relative to control; assay type: cell-based; settings: wi-38, 48 h; method in brief: as §2
# TIG-3 [22] = assay: Induction of oxidative stress in human TIG3 cells assessed as increase in CARF expression level at 0.6 uM by immunoblot analysis; assay type: cell-based; settings: tig-3, 0.6 µM; method in brief: as §5
# TIG-3 [23] = assay: Cytotoxicity against human TIG3 cells assessed as cell death at 0.6 uM; assay type: cell-based; settings: tig-3, 0.6 µM
# Method in brief: (§7)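 Phase-contrast microscopy of morphology of control and treated normal human TIG-3 fibroblasts.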
# [24] = molecular target: Mitogen-activated protein kinase 3 (Homo sapiens) (UniProt P27361); assay: Induction of ERK1 phosphorylation at Thr202 residues in H2O2 treated human TIG3 cells at 0.3 uM pretreated with H2O2 for 2 hrs followed by compound addition by immunoblot analysis; method in brief: as §4
# TIG-3 [25] = assay: Induction of apoptosis in human TIG3 cells assessed as decrease in Bcl2 levels at 0.3 to 3 uM by immunoblot analysis; assay type: cell-based; settings: tig-3, 3 µM; method in brief: as §6
# TIG-3 [26] = assay: Cytotoxicity against human TIG3 cells assessed as induction of morphological changes at 0.3 to 1.5 uM after 48 hrs by phase contrast microscopy; assay type: cell-based; settings: tig-3, 48 h; method in brief: as §7
# TIG-3 [27] = assay: Cytoprotective activity against H2O2-induced oxidative stress in human TIG3 cells assessed as increase in full length PARP level at 0.3 uM pretreated with H2O2 for 2 hrs followed by compound addition by immunoblot analysis; assay type: functional, cell-based; method in brief: as §4
# [28] = molecular target: RAC-alpha serine/threonine-protein kinase (Homo sapiens) (UniProt P31749); assay: Induction of AKT-mediated beta-catenin expression level in H2O2 treated human TIG3 cells at 0.3 uM pretreated with H2O2 for 2 hrs followed by compound addition by immunoblot analysis; method in brief: as §4
# TIG-3 [29] = assay: Cytoprotective activity against UV irradiation-induced stress in human TIG3 cells assessed as decrease in p53 level irradiated with 50 mJ/cm2 of UV radiations followed by compound addition by immuno fluorescence staining based assay; assay type: functional, cell-based
# Sequence of RAC-alpha serine/threonine-protein kinase (Homo sapiens) (P31749 whole entry): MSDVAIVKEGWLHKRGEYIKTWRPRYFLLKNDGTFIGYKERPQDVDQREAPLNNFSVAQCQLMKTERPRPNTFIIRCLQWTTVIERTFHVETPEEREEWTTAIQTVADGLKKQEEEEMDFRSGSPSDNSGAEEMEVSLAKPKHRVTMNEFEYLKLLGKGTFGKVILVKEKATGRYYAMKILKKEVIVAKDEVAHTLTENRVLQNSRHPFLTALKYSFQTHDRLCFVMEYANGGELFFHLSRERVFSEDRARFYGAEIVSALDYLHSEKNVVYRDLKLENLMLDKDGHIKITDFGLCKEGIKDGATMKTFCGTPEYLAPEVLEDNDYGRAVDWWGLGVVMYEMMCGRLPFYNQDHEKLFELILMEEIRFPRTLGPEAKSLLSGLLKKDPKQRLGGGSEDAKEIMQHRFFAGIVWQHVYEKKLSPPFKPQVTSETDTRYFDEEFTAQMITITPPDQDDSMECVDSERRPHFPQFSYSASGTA
# Sequence of Mitogen-activated protein kinase 3 (Homo sapiens) (P27361 whole entry): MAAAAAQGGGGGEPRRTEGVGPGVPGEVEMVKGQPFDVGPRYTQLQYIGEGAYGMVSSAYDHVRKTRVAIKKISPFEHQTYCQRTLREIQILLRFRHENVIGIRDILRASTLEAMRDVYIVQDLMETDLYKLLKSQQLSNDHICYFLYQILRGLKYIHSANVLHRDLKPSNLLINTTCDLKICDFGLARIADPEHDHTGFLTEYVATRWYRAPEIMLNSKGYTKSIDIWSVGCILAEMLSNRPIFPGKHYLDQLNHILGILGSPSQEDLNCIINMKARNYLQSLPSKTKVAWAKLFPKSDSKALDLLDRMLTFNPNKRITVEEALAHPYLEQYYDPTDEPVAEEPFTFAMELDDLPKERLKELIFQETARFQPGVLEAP
# Sequence of Mitogen-activated protein kinase 1 (Homo sapiens) (P28482 whole entry): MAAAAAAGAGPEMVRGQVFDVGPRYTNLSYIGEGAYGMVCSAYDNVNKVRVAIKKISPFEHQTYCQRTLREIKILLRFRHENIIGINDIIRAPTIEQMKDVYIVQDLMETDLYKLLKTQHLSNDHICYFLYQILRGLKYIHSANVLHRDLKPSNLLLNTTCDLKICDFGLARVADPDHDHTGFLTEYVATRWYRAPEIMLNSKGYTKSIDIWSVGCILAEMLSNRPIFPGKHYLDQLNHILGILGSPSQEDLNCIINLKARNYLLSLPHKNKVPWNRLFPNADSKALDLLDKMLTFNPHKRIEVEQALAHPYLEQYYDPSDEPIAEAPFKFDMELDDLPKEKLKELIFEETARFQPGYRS
smiles,measurement,setting,value
CC1=C(CO)C(=O)O[C@@H]([C@@H](C)[C@H]2CC[C@H]3[C@@H]4C[C@H]5O[C@]56[C@@H](O)C=CC(=O)[C@]6(C)[C@H]4CC[C@]23C)C1 [WITHAFERIN A],Activity,TIG-3 [1],Toxic
same,Activity,TIG-3 [2],inactive
same,Activity,TIG-3 [3],Toxic
same,Activity,TIG-3 [4],inactive
same,Activity,TIG-3 [5],Toxic
same,Activity,TIG-3 [6],Toxic
same,Activity,TIG-3 [7],90%
same,Activity,WI-38 [8],Toxic
same,Activity,[9],Active
same,Activity,TIG-3 [10],Toxic
same,Activity,[11],Active
same,Activity,TIG-3 [12],Toxic
same,Activity,TIG-3 [13],inactive
same,Activity,TIG-3 [14],inactive
same,Activity,[15],Active
same,Activity,TIG-3 [16],Toxic
same,Activity,Homo sapiens,Active
same,Activity,TIG-3 [17],Toxic
same,Activity,TIG-3 [18],Toxic
same,Activity,TIG-3 [19],inactive
same,Activity,TIG-3 [20],Toxic
same,Activity,WI-38 [21],90%
same,Activity,TIG-3 [22],Toxic
same,Activity,TIG-3 [23],Toxic
same,Activity,[24],Active
same,Activity,TIG-3 [25],Toxic
same,Activity,TIG-3 [26],Toxic
same,Activity,TIG-3 [27],inactive
same,Activity,[28],Active
same,Activity,TIG-3 [29],inactive
